Assay results: ChEMBL document CHEMBL4041462, “Rice Bran Protein as a Potent Source of Antimelanogenic Peptides with Tyrosinase Inhibitory Activity” (J Nat Prod, 2016)
The source made the active and inactive calls. The rule behind the calls is not given here.

What follows are compounds tested against T1, Mushroom tyrosinase (Agaricus bisporus) (UniProt O42713+Q00024+C7FF04+C7FF05) (assay: Inhibition of mushroom tyrosinase monophenolase activity at 100 to 500 uM using L-tyrosine as substrate). Settings: not given.
How it was run: (§1)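 Monophenolase: 2.0 mM L-tyrosine (stock, 100 μL) in 0.1 M phosphate buffer pH 6.5 with peptide or water was preincubated 10 min at 30 °C. Mushroom tyrosinase (1320 units/mL stock) was added and absorbance at 475 nm monitored at 30 °C. Lag time was taken by extrapolating the linear dopachrome rise to the x-axis. Residual activity = (1/lag with inhibitor)/(1/lag with water) × 100. IC50 was read manually from curves. Triplicate.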

Compound | inhibition
H-DTVHGQW-OH | inactive
H-HPTSEVY-OH | Active
H-WEEEPEDER-OH | inactive

Continued, values first:

inhibition | Compound
Active | H-HGGEGGRPY-OH
inactive | H-WEAGQDQR-OH

What follows are compounds tested against T1, Mushroom tyrosinase (Agaricus bisporus) (assay: Inhibition of mushroom tyrosinase diphenolase activity at 100 to 500 uM using L-DOPA as substrate). Settings: not given.
How it was run: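 Diphenolase: 2.0 mM L-dopa (stock, 100 μL) was mixed with 0.1 M phosphate buffer pH 6.5 and peptide or water, then preincubated 10 min at 30 °C. Mushroom tyrosinase (1320 units/mL stock) was added and dopachrome followed at 475 nm, 30 °C. Residual activity = rate (ΔA475/min) with inhibitor ÷ rate with water × 100. IC50 was estimated manually from inhibition curves. Performed three times.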

Compound | inhibition
H-DTVHGQW-OH | inactive
H-HPTSEVY-OH | inactive
H-LQPSHY-OH | inactive
H-WEEEPEDER-OH | inactive

Next, values leading:

inhibition | Compound
inactive | H-HGGEGGRPY-OH
inactive | H-WEAGQDQR-OH

The compounds below were run against T2, Tyrosinase (Mus musculus) (UniProt P11344) (assay: Inhibition of tyrosinase in mouse B16 cells assessed as reduction in melanin production at 125 to 500 uM after 3 days). Settings: not given.
T2 sequence (whole entry): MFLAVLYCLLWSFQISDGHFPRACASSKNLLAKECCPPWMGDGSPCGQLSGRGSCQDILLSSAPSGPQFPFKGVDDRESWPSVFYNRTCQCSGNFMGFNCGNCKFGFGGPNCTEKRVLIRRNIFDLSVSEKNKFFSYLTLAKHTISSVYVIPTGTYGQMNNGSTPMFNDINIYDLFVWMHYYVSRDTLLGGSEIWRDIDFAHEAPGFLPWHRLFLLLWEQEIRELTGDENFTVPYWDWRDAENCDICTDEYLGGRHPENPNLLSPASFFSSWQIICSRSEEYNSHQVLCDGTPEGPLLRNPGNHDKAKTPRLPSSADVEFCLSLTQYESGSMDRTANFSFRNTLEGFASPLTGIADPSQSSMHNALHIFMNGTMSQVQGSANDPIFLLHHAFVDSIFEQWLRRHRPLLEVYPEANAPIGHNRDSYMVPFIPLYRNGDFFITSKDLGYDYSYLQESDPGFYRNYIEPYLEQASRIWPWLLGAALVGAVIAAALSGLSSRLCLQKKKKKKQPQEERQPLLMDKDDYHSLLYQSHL
Type: cell-based
How it was run: (§2)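 Melanin content: B16 mouse melanoma cells were seeded at 1.5 × 10^4 cells/well and incubated 24 h. They were then exposed for 3 days to 125, 250 or 500 μM peptide in 5% FBS medium. Cells were harvested with 0.25% trypsin/1 mM EDTA, washed in PBS and lysed in 1 M NaOH, 1 h at 60 °C. Absorbance was read at 420 nm. Matched DMSO without peptide served as background.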

inhibition | Compound
inactive | H-HGGEGGRPY-OH
inactive | H-HPTSEVY-OH

Each compound was assayed on B16 (assay: Cytotoxicity against mouse B16 cells assessed as reduction in cell viability at 125 to 500 uM after 3 days by WST1/MTT assay). Settings: b16, 72 h.
Type: cell-based
How it was run: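 B16 mouse melanoma cells were grown in Eagle's MEM with Earle's salts, 5% or 10% FBS and 1% penicillin–streptomycin, 37 °C, 5% CO2. They were seeded at 1.0 × 10^3 cells/well and left 24 h. Medium was then replaced with 5% FBS medium containing peptide at 125, 250 or 500 μM. After 3 days, viability was read by WST-1. Matched DMSO without peptide served as background. Three independent experiments; mean ± SD.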

Compound | Activity
H-HGGEGGRPY-OH | Non-Toxic
H-HPTSEVY-OH | Non-Toxic
H-LQPSHY-OH | Non-Toxic

What follows are compounds tested against T2, Tyrosinase (Mus musculus) (assay: Inhibition of tyrosinase in mouse B16 cells assessed as reduction in melanin production at 500 uM after 3 days relative to control). Settings: not given.
Type: cell-based
How it was run: as §2

inhibition | Compound
Active | OC[C@H]1O[C@@H](Oc2ccc(O)cc2)[C@H](O)[C@@H](O)[C@@H]1O
> 50% | H-LQPSHY-OH

The compounds below were run against Mushroom tyrosinase (Agaricus bisporus, UniProt O42713+Q00024+C7FF04+C7FF05) (assay: Inhibition of mushroom tyrosinase monophenolase activity using L-tyrosine as substrate). Settings: not given.
How it was run: as §1

IC50 | Compound
156 µM | H-LQPSHY-OH
